According to ChEMBL document CHEMBL1153955, “Indolylarylsulfones bearing natural and unnatural amino acids. Discovery of potent inhibitors of HIV-1 non-nucleoside wild type and resistant mutant strains reverse transcriptase and coxsackie B4 virus” (J Med Chem, 2009):

Experiments:
[1] = system: Respiratory syncytial virus; experiment: Antiviral activity against RSV Long in human HeLa cells assessed as protection against virus-induced cytopathicity; type: functional, organism-based
Summary of the method: (§1)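 Confluent cell monolayers inoculated with 100 CCID₅₀ virus. After 1-2 h adsorption, residual virus removed and cultures incubated with varying compound concentrations. Cytopathicity scored once it reached completion in untreated infected controls. EC₅₀ = dose reducing virus-induced cytopathogenicity by 50%.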

Coxsackievirus B4 [2] = experiment: Antiviral activity against Coxsackievirus B4 in african green monkey Vero cells assessed as protection against virus-induced cytopathicity; type: functional, organism-based; settings: Enterovirus B; summary of the method: as §1
[3] = system: Human immunodeficiency virus 1; experiment: Antiviral activity against HIV1 3B in human CEM cells assessed as protection against virus-induced cytopathicity after 4 days; type: functional, organism-based; settings: Human immunodeficiency virus 1, 3B, CCRF-CEM, 96 h
Summary of the method: (§2)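 CEM cells (~3 × 10⁵ cells/mL) infected with ~100 CCID₅₀ per mL of HIV-1 (IIIB) or HIV-2 (ROD), then seeded into wells containing compound dilutions. After 4 days at 37 °C, syncytium (giant cell) formation was examined microscopically. EC₅₀ = concentration protecting CEM cells from HIV cytopathicity by 50%.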

[4] = Cytotoxicity against human HEL cells assessed as drug level causing microscopically detectable alteration of normal cell morphology after 3 days; type: cell-based
[5] = biological target: Human immunodeficiency virus type 1 reverse transcriptase (Human immunodeficiency virus 1, UniProt Q72547, Y181I); experiment: Inhibition of HIV1 reverse transcriptase p66/p51 Y181I mutant; settings: read-out: IC50
Summary of the method: (§3)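 Substrate was 0.5 µg poly(rA)/oligo(dT) 10:1 (0.3 µM 3′-OH ends) with 10 µM [³H]dTTP, at 37 °C. Acid-precipitable radioactivity was counted on GF/C filters after TCA washes.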

[6] = Cytotoxicity against MDCK cells assessed as drug level causing microscopically detectable alteration of normal cell morphology; type: cell-based, Canis lupus familiaris; settings: dog
[7] = system: Vesicular stomatitis virus; experiment: Antiviral activity against VSV in human HEL cells assessed as protection against virus-induced cytopathicity; type: functional, organism-based
[8] = biological target: Human immunodeficiency virus type 1 reverse transcriptase (Human immunodeficiency virus 1, UniProt Q72547); experiment: Inhibition of HIV1 reverse transcriptase p66/p51; settings: read-out: IC50
CCRF-CEM = experiment: Antiproliferative activity against human CEM cells after 3 days; type: cell-based; settings: 72 h
Summary of the method: (§4)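 Cells seeded at 5 × 10⁴ to 7.5 × 10⁴ cells/200 µL with or without serial compound dilutions; incubated at 37 °C for 2 days (L1210) or 3 days (Molt4/C8, CEM). Cell numbers counted with a Coulter counter. CC₅₀ = concentration reducing proliferation by 50% versus untreated controls, read from plots of cell number (% of control) against concentration. Means of at least two independent experiments.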

[9] = Cytotoxicity against feline CRFK cells by MTS assay; type: cell-based, Felis catus; settings: cat
[10] = system: Mammalian orthoreovirus 1; experiment: Antiviral activity against Reovirus 1 in african green monkey Vero cells assessed as protection against virus-induced cytopathicity; type: functional, organism-based; settings: Mammalian orthoreovirus 1, Vero; summary of the method: as §1
[11] = system: Human immunodeficiency virus 1; experiment: Antiviral activity against HIV1 with reverse transcriptase Y188L mutation in human CEM cells assessed as protection against virus-induced cytopathicity; type: functional, organism-based; settings: Human immunodeficiency virus 1, CCRF-CEM
Summary of the method: (§5)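 CEM cells (~3 × 10⁵ cells/mL) were infected with ~100 CCID₅₀ virus per mL and seeded with serial compound dilutions. After 4 days at 37 °C, syncytium (giant cell) formation was scored microscopically. EC₅₀ is the concentration giving 50% protection against virus cytopathicity.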

L1210 = experiment: Antiproliferative activity against mouse L1210 cells after 2 days; type: cell-based; settings: L1210, 48 h; summary of the method: as §4
Vaccinia virus = experiment: Antiviral activity against Vaccinia virus Lederle in human HEL cells assessed as protection against virus-induced cytopathicity; type: functional, organism-based; settings: Orthopoxvirus vaccinia
Influenza A virus H3N2 [12] = experiment: Antiviral activity against influenza H3N2 virus in MDCK cells assessed as reduction of virus-induced cytopathicity by visual cytopathic effect scoring method; type: functional, organism-based
Influenza A virus H3N2 [13] = experiment: Antiviral activity against influenza H3N2 virus in MDCK cells assessed as reduction of virus-induced cytopathicity by MTS method; type: functional, organism-based
Human alphaherpesvirus 2 = experiment: Antiviral activity against HSV2 G in human HEL cells assessed as protection against virus-induced cytopathicity; type: functional, organism-based; settings: Human alphaherpesvirus 2, strain G; summary of the method: as §1
Human alphaherpesvirus 1 [14] = experiment: Antiviral activity against thymidine kinase deficient and acyclovir resistant HSV1 KOS in human HEL cells assessed as protection against virus-induced cytopathicity; type: functional, organism-based; settings: Human alphaherpesvirus 1, KOS
[15] = system: Human immunodeficiency virus 1; experiment: Antiviral activity against HIV1 with reverse transcriptase Y181C mutation in human CEM cells assessed as protection against virus-induced cytopathicity; type: functional, organism-based; settings: Human immunodeficiency virus 1, CCRF-CEM; summary of the method: as §5
[16] = system: Vesicular stomatitis virus; experiment: Antiviral activity against VSV in human HeLa cells assessed as protection against virus-induced cytopathicity; type: functional, organism-based
Human alphaherpesvirus 1 [17] = experiment: Antiviral activity against HSV1 KOS in human HEL cells assessed as protection against virus-induced cytopathicity; type: functional, organism-based; settings: Human alphaherpesvirus 1, KOS
[18] = biological target: Human immunodeficiency virus type 1 reverse transcriptase (Human immunodeficiency virus 1, UniProt Q72547, K103N); experiment: Inhibition of HIV1 reverse transcriptase p66/p51 K103N mutant; settings: read-out: IC50; summary of the method: as §3
[19] = system: Human immunodeficiency virus 1; experiment: Antiviral activity against HIV1 with reverse transcriptase L100I mutation in human CEM cells assessed as protection against virus-induced cytopathicity; type: functional, organism-based; settings: Human immunodeficiency virus 1, CCRF-CEM; summary of the method: as §5
Human respirovirus 3 = experiment: Antiviral activity against Parainfluenza virus type 3 in african green monkey Vero cells assessed as protection against virus-induced cytopathicity; type: functional, organism-based; settings: Human respirovirus 3, Vero; summary of the method: as §1
Feline coronavirus = experiment: Antiviral activity against Feline coronavirus in feline […] cells assessed as inhibition of virus-induced cytopathicity; type: functional, organism-based; settings: Alphacoronavirus 1
Felid alphaherpesvirus 1 = experiment: Antiviral activity against Feline herpesvirus in feline […] cells assessed as inhibition of virus-induced cytopathicity; type: functional, organism-based
[20] = Antiproliferative activity against human Molt4/C8 cells after 3 days; type: cell-based; settings: MOLT-4, 72 h; summary of the method: as §4
Influenza A virus [21] = experiment: Antiviral activity against influenza H1N1 virus in MDCK cells assessed as reduction of virus-induced cytopathicity by MTS method; type: functional, organism-based; settings: Influenza A virus, H1N1, MDCK
Coxsackievirus B4 [22] = experiment: Antiviral activity against Coxsackievirus B4 in human HeLa cells assessed as protection against virus-induced cytopathicity; type: functional, organism-based; settings: Enterovirus B; summary of the method: as §1
[23] = Cytotoxicity against MDCK cells by MTS assay; type: cell-based, Canis lupus familiaris; settings: dog
[24] = system: Human immunodeficiency virus 2; experiment: Antiviral activity against HIV2 ROD in human CEM cells assessed as protection against virus-induced cytopathicity after 4 days; type: functional, organism-based; settings: Human immunodeficiency virus 2, ROD, CCRF-CEM, 96 h; summary of the method: as §2
[25] = Cytotoxicity against african green monkey Vero cells assessed as drug level causing microscopically detectable alteration of normal cell morphology after 3 days; type: cell-based; settings: chlorocebus sabaeus
Summary of the method: (§6)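 Serial compound dilutions added to confluent HeLa or Vero monolayers. MCC = minimum concentration causing microscopically detectable alteration of cell morphology after 3 days of incubation.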

Influenza B virus [26] = experiment: Antiviral activity against influenza B virus in MDCK cells assessed as reduction of virus-induced cytopathicity by visual cytopathic effect scoring method; type: functional, organism-based
[27] = biological target: Human immunodeficiency virus type 1 reverse transcriptase (Human immunodeficiency virus 1, UniProt Q72547, L100I); experiment: Inhibition of HIV1 reverse transcriptase p66/p51 L100I mutant; settings: read-out: IC50; summary of the method: as §3
Sindbis virus = experiment: Antiviral activity against Sindbis virus in african green monkey Vero cells assessed as protection against virus-induced cytopathicity; type: functional, organism-based; summary of the method: as §1
[28] = system: Human immunodeficiency virus 1; experiment: Antiviral activity against HIV1 with reverse transcriptase Y181I mutation in human CEM cells assessed as protection against virus-induced cytopathicity; type: functional, organism-based; settings: Human immunodeficiency virus 1, CCRF-CEM; summary of the method: as §5
[29] = Cytotoxicity against human HeLa cells assessed as drug level causing microscopically detectable alteration of normal cell morphology after 3 days; type: cell-based; summary of the method: as §6
[30] = system: Human immunodeficiency virus 1; experiment: Antiviral activity against HIV1 with reverse transcriptase K103N mutation in human CEM cells assessed as protection against virus-induced cytopathicity; type: functional, organism-based; settings: Human immunodeficiency virus 1, CCRF-CEM; summary of the method: as §5
Influenza B virus [31] = experiment: Antiviral activity against influenza B virus in MDCK cells assessed as reduction of virus-induced cytopathicity by MTS method; type: functional, organism-based
Influenza A virus [32] = experiment: Antiviral activity against influenza H1N1 virus in MDCK cells assessed as reduction of virus-induced cytopathicity by visual cytopathic effect scoring method; type: functional, organism-based
Punta Toro virus = experiment: Antiviral activity against Punta Toro virus in african green monkey Vero cells assessed as protection against virus-induced cytopathicity; type: functional, organism-based; summary of the method: as §1

`Cc1cc(C)cc(S(=O)(=O)c2c(C(=O)NCCS(N)(=O)=O)[nH]c3ccc(Cl)cc23)c1` showed an EC50 [1] greater than 4 µM, an EC50 (Coxsackievirus B4 [2]) of 9 µM and an EC50 [3] of 0.0014 µM. The MCC at 72 h [4] was 20 µM, the IC50 [5] was greater than 40 µM and the MCC [6] was 20 µM. It also gave an EC50 [7] greater than 4 µM, an IC50 [8] of 0.0004 µM and an IC50 (CCRF-CEM) of 14 µM. It also gave a CC50 [9] of 8.5 µM, an EC50 [10] of 20 µM and an IC50 [11] greater than 1 µM. For the same compound, the IC50 (L1210) was 20 µM, the EC50 (Vaccinia virus) was greater than 4 µM and the EC50 (Influenza A virus H3N2 [12]) was greater than 4 µM. The EC50 (Influenza A virus H3N2 [13]) was greater than 4 µM, the EC50 (Human alphaherpesvirus 2) was greater than 4 µM and the EC50 (Human alphaherpesvirus 1 [14]) was greater than 4 µM. The IC50 [15] was 0.23 µM, the EC50 [16] was greater than 4 µM and the EC50 (Human alphaherpesvirus 1 [17]) was greater than 4 µM. For the same compound, the IC50 [18] was 0.584 µM, the IC50 [19] was 0.0012 µM and the EC50 (Human respirovirus 3) was greater than 20 µM. It also gave an EC50 (Feline coronavirus) greater than 4 µM, an EC50 (Felid alphaherpesvirus 1) greater than 4 µM and an IC50 [20] of 12 µM. The EC50 (Influenza A virus [21]) was greater than 4 µM, the EC50 (Coxsackievirus B4 [22]) was greater than 4 µM and the CC50 [23] was 7.9 µM. The EC50 [24] was greater than 10 µM, the MCC at 72 h [25] was 100 µM and the EC50 (Influenza B virus [26]) was greater than 4 µM. For the same compound, the IC50 [27] was 0.025 µM, the EC50 (Sindbis virus) was 20 µM and the IC50 [28] was greater than 1 µM. For the same compound, the MCC at 72 h [29] was 20 µM, the IC50 [30] was 0.04 µM and the EC50 (Influenza B virus [31]) was greater than 4 µM. For the same compound, the EC50 (Influenza A virus [32]) was greater than 4 µM and the EC50 (Punta Toro virus) was 20 µM.
